*1 amine or outer side, *2 acyl side, *3 side chain or, on linkers, in order; H or OH if unused. Where a SMILES comes first, the peptide text is derived from it. [ ]: non-standard residue; d: D form. X2 = COC(=O)[C@@H]1[C@@H](N[*:1])[C@H]1C(=O)[*:2]; X1 = COC(=O)[C@H]1[C@H](N[*:1])[C@@H]1C(=O)[*:2] Where only a bound is given, the exact number is not on record here.

Consider 13 compounds from ChEMBL document CHEMBL1147739, “Identification of the key residue of calcitonin gene related peptide (CGRP) 27-37 to obtain antagonists with picomolar affinity at the CGRP receptor” (J Med Chem, 2006).

Assay [1] has as its target T1, Calcitonin-gene-related peptide receptor, CALCRL/RAMP1 (Homo sapiens, UniProt O60894+Q16602). Description: Antagonist activity on halphaCGRP-induced cAMP accumulation at human neuroblastoma SK-N-MC cells. Particulars: read-out: pA2 (converted). Format: functional, cell-based. An outline of the steps:
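SK-N-MC cells detached with PBS-EDTA, washed in HEPES/glucose Hank's, ~2 million cells/mL in buffer with 1 mM IBMX and 1% BSA. Preincubated 15 min at 37 °C, then 15 min with hRCGRP (10-5-10-12 M) alone or with fixed antagonist (10 or 100 nM). cAMP extracted with HCl, AlphaScreen read-out. Agonist EC50 shifts gave concentration ratios, and apparent pA2 = log((CR-1)/[B]). Three experiments in triplicate.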

Assay [2] deals with T1, Calcitonin-gene-related peptide receptor, CALCRL/RAMP1. Nature of the assay: Displacement of [3H-propionyl-K24] from halphaCGRP expressed in human neuroblastoma SK-N-MC cells. Type of assay: cell-based. An outline of the steps: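 Whole SK-N-MC cells, 3 million/mL in Tris pH 7.4 buffer with NaCl, MgCl2, Pefabloc and 1% BSA. Incubated 90 min at room temperature with 1 nM [3H-propionyl-K24]-hRCGRP 8-37 and competitor (10-5-10-14 M). Separated by centrifugation with a cold wash, then β-counted. IC50 by nonlinear regression, converted to Ki by Cheng-Prusoff with tracer KD. Three experiments in triplicate.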

Assay [3] has the same target. Description: Displacement of [125I-Tyr10] from halphaCGRP expressed in human neuroblastoma SK-N-MC cells. Format: cell-based. For orientation: Loss of bound radioactivity is the signal in a displacement assay; it reports binding, not function.

T1 sequence (O60894 whole entry): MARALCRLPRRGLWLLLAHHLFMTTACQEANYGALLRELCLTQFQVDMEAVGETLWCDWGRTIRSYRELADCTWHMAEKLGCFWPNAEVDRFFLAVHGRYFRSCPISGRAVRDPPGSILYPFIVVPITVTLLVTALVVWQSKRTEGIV
T1 sequence (Q16602 whole entry): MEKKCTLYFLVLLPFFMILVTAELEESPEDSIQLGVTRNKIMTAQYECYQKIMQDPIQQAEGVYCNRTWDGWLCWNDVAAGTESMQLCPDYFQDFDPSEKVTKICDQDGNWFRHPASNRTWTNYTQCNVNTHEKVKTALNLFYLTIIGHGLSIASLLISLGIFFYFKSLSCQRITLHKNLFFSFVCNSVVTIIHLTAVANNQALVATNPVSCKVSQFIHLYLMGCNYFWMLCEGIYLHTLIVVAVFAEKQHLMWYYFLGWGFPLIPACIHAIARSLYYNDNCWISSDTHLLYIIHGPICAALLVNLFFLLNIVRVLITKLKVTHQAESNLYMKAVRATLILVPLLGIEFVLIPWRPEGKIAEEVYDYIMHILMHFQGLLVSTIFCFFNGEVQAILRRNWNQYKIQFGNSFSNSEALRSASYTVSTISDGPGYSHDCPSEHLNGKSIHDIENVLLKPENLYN

In the case of H-FVATDVGPFAF-OH, the Kb in assay [1] was 25.1 nM. For the same compound, the Ki in assay [2] is 8.4 nM. As to `COC(=O)[C@@H]1[C@@H](NC(=O)[C@@H](NC(=O)[C@@H](N)Cc2ccccc2)C(C)C)[C@H]1C(=O)N[C@H](C(=O)N[C@@H](CC(=O)O)C(=O)N[C@H](C(=O)NCC(=O)N1CCC[C@H]1C(=O)N[C@@H](Cc1ccccc1)C(=O)N[C@@H](C)C(=O)N[C@@H](Cc1ccccc1)C(=O)O)C(C)C)[C@@H](C)O`, the Ki in assay [2] is above 10000 nM.

For `CC(C)[C@H](NC(=O)[C@H](CC(=O)O)NC(=O)[C@@H](NC(=O)[C@@H]1CCCCN1C(=O)[C@@H](NC(=O)[C@@H](N)Cc1ccccc1)C(C)C)[C@@H](C)O)C(=O)NCC(=O)N1CCC[C@H]1C(=O)N[C@@H](Cc1ccccc1)C(=O)N[C@@H](C)C(=O)N[C@@H](Cc1ccccc1)C(=O)O`, in assay [2], the Ki is above 10000 nM. Turning to `CC(C)[C@H](NC(=O)[C@H](CC(=O)O)NC(=O)[C@@H](NC(=O)[C@@H]1Cc2ccccc2CN1C(=O)[C@@H](NC(=O)[C@@H](N)Cc1ccccc1)C(C)C)[C@@H](C)O)C(=O)NCC(=O)N1CCC[C@H]1C(=O)N[C@@H](Cc1ccccc1)C(=O)N[C@@H](C)C(=O)N[C@@H](Cc1ccccc1)C(=O)O`, the Kb in assay [1] was 6.31 nM. The Ki in assay [2] was 0.02 nM. Turning to `COC(=O)[C@H]1[C@H](NC(=O)CNC(=O)[C@@H](NC(=O)[C@H](CC(N)=O)NC(=O)[C@@H](NC(=O)[C@@H]2CCCN2C(=O)[C@@H](NC(=O)[C@@H](N)Cc2ccccc2)C(C)C)[C@@H](C)O)C(C)C)[C@@H]1C(=O)N[C@@H](Cc1ccccc1)C(=O)N[C@@H](C)C(=O)N[C@@H](Cc1ccccc1)C(=O)O` (H-FVPTNVG[X1]FAF-OH), the Ki in assay [2] was above 10000 nM. Regarding `COC(=O)[C@@H]1[C@@H](NC(=O)CNC(=O)[C@@H](NC(=O)[C@H](CC(=O)O)NC(=O)[C@@H](NC(=O)[C@@H]2CCCN2C(=O)[C@@H](NC(=O)[C@@H](N)Cc2ccccc2)C(C)C)[C@@H](C)O)C(C)C)[C@H]1C(=O)N[C@@H](Cc1ccccc1)C(=O)N[C@@H](C)C(=O)N[C@@H](Cc1ccccc1)C(=O)O` (H-FVPTDVG[X2]FAF-OH), the Ki in assay [2] is above 10000 nM. Turning to H-FVPTDVGAFAF-OH, the Ki in assay [2] is 13.6 nM; in assay [3], 76.8 nM. As for `COC(=O)[C@@H]1[C@@H](NC(=O)CNC(=O)[C@@H](NC(=O)[C@H](CC(N)=O)NC(=O)[C@@H](NC(=O)[C@@H]2CCCN2C(=O)[C@@H](NC(=O)[C@@H](N)Cc2ccccc2)C(C)C)[C@@H](C)O)C(C)C)[C@H]1C(=O)N[C@@H](Cc1ccccc1)C(=O)N[C@@H](C)C(=O)N[C@@H](Cc1ccccc1)C(=O)O` (H-FVPTNVG[X2]FAF-OH), in assay [2], the Ki was above 10000 nM.

Take `COC(=O)[C@H]1[C@H](NC(=O)CNC(=O)[C@@H](NC(=O)[C@H](CC(=O)O)NC(=O)[C@@H](NC(=O)[C@@H]2CCCN2C(=O)[C@@H](NC(=O)[C@@H](N)Cc2ccccc2)C(C)C)[C@@H](C)O)C(C)C)[C@@H]1C(=O)N[C@@H](Cc1ccccc1)C(=O)N[C@@H](C)C(=O)N[C@@H](Cc1ccccc1)C(=O)O` (H-FVPTDVG[X1]FAF-OH): in assay [2], the Ki was above 10000 nM.

Turning to `CC(C)[C@H](NC(=O)[C@H](CC(=O)O)NC(=O)[C@@H](NC(=O)[C@@H]1CCCN1C(=O)[C@@H](NC(=O)[C@@H](N)Cc1ccccc1)C(C)C)[C@@H](C)O)C(=O)NCC(=O)N1CCC[C@H]1C(=O)N[C@@H](Cc1ccccc1)C(=O)N[C@@H](C)C(=O)N[C@@H](Cc1ccccc1)C(=O)O`, the inhibition constant Ki in assay [2] was 0.02 nM; in assay [3], 14 nM. As for `CC(C)[C@H](NC(=O)[C@H](CC(=O)O)NC(=O)[C@@H](NC(=O)[C@@H]1C[C@@H](O)CN1C(=O)[C@@H](NC(=O)[C@@H](N)Cc1ccccc1)C(C)C)[C@@H](C)O)C(=O)NCC(=O)N1CCC[C@H]1C(=O)N[C@@H](Cc1ccccc1)C(=O)N[C@@H](C)C(=O)N[C@@H](Cc1ccccc1)C(=O)O`, in assay [1], the Kb is 31.6 nM. Besides, the Ki in assay [2] was 0.006 nM.

On to `COC(=O)[C@H]1[C@H](NC(=O)[C@@H](NC(=O)[C@@H](N)Cc2ccccc2)C(C)C)[C@@H]1C(=O)N[C@H](C(=O)N[C@@H](CC(=O)O)C(=O)N[C@H](C(=O)NCC(=O)N1CCC[C@H]1C(=O)N[C@@H](Cc1ccccc1)C(=O)N[C@@H](C)C(=O)N[C@@H](Cc1ccccc1)C(=O)O)C(C)C)[C@@H](C)O`, for which, in assay [2], the Ki is 0.7 nM.

Consider `CC(C)[C@H](NC(=O)[C@H](CC(=O)O)NC(=O)[C@@H](NC(=O)C(C)(C)NC(=O)[C@@H](NC(=O)[C@@H](N)Cc1ccccc1)C(C)C)[C@@H](C)O)C(=O)NCC(=O)N1CCC[C@H]1C(=O)N[C@@H](Cc1ccccc1)C(=O)N[C@@H](C)C(=O)N[C@@H](Cc1ccccc1)C(=O)O`, for which the Kb in assay [1] was 10 nM. Besides, the Ki in assay [2] is 0.002 nM.

A word on the Ki: it is a measure of affinity in units of concentration, obtained from inhibition or displacement.
